Source: PubChem (several laboratories)
Compounds with a hit are over-represented: about 4.6% of the library has one in this group of screens.
HDAC3 inhib = HDAC3 deacetylase inhibitors, primary screen, biochemical, fluorescence, cell-free homogeneous | recombinant HDAC3, fluorogenic peptide/trypsin coupled | inhibition, % at 8.3 µM | Histone deacetylase 3 (Homo sapiens), O15379 | hit rate 0.15% among 320,000; in the data active = inhibition above about 26%, passing the limit was not always enough; inconclusive = no clear call, values can overlap the other calls
M18AAP inhibitor = PfM18AAP inhibitors, malaria aminopeptidase, primary screen, biochemical, QFRET, recombinant enzyme. M18 aspartyl aminopeptidase (Plasmodium falciparum 3D7). H-Glu-NHMec fluorogenic cleavage. inhibition, % at 7.35 µM. hit rate 1.2% among 290,000. AID 1822, 2009;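 active = inhibition above the campaign mean inhibition over all tested compounds plus 3 SD, cut at about 28% in these data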;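 also: 0% = plate median of test compound wells and 100% = 2 mM ZnCl2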
UCH37 DUB inh = inhibitors of human UCH37 deubiquitinase, primary screen, biochemical, Ub-AMC cleavage, fluorescence; Ubiquitin carboxyl-terminal hydrolase isozyme L5 (Homo sapiens), Q9Y5K5; purified proteasome/UCH37; inhibition, % (no concentration beside the values); hit rate 0.33% among 330,000;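 active = mean inhibition over replicate wells above about 20%, limit read from the data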;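 also: 0% = compound-free wells with enzyme and 100% = wells lacking proteasome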
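Assay system: Proteasome-bound UCH37. Buffer or medium: pH 7.4 Tris-HCl (50 mM) with ovalbumin, ATP-MgCl2, DTT. Incubation: 30 min preincubation with enzyme, 25 min cleavage at room temperature. Measured by: fluorescence, ex 355 nm, em 460 nm. Read-out basis: percent inhibition. Control set: wells without proteasome as full block, compound-free enzyme plus substrate as uninhibited.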
Rtt109 HAT inh = inhibitors of C. albicans Rtt109/Vps75 HAT, primary screen, biochemical, ThioGlo CoA-SH fluorescence, plate reader; hit rate 0.16% among 330,000; inhibition, % at 34.9 µM; purified Rtt109/Vps75, 4 h; AID 540336, 2011; Histone acetyltransferase RTT109 (Candida albicans (strain SC5314 / ATCC MYA-2876)), …;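 active = inhibition of at least 50% in every replicate; inconclusive = best replicate reaches 50% inhibition but some replicates fall short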
Target sequence (Q5AAJ8 whole entry, looked up): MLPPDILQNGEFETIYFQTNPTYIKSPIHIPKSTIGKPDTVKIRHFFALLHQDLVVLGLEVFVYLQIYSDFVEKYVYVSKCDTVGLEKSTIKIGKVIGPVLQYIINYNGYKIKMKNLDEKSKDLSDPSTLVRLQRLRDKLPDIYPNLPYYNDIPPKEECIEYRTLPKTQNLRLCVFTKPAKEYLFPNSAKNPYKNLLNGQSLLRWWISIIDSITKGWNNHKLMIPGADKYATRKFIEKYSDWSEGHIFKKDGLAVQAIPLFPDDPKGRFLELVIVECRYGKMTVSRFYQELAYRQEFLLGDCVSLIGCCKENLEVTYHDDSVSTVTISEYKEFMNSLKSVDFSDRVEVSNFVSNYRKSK
ALR H2O2 inh = inhibitors of human ALR sulfhydryl oxidase, primary screen, biochemical, H2O2 detection, HRP-luminol luminescence, single point; FAD-linked sulfhydryl oxidase ALR (Homo sapiens), P55789; purified ALR, DTT oxidation; inhibition, % (test concentration not listed); hit rate 3.8% among 290,000; AID 485317, 2010;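 active = mean replicate inhibition above about 79%, with every replicate also reaching it, limit read from the data; inconclusive = only one of the two criteria met; inactive = mean below limit and not every replicate reaching it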
FAS TE block = FAS thioesterase domain inhibitors, primary screen, biochemical, fluorescence intensity, uHTS. Fatty acid synthase (Homo sapiens), P49327. recombinant FAS-TE, OMFH fluorogenic substrate, fluorescence endpoint. inhibition, % at 15 µM. hit rate 0.67% among 360,000. AID 602261, 2012;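 active = compounds whose normalised, plate-corrected inhibition of enzyme fluorescence in the single-dose primary screen is 50% or more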;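 also: 0% = DMSO with enzyme and 100% = substrate without enzyme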
The depositor's hits bear a star; ? = inconclusive; . = no result given.

SMILES | HDAC3 inhib | M18AAP inhibitor | UCH37 DUB inh | Rtt109 HAT inh | ALR H2O2 inh | FAS TE block
COC(=O)NN=Cc1cn(CCOc2cccc(OC)c2)c2ccccc12 | . | . | 5 | . | . | .
CN1CCN(CC(=O)N2CCn3c4c(c5cc(C6CCCCC6)ccc53)CCCC42)CC1 (centres undefined) | 11 | 5 | . | -4 | -6 | -12
Cc1cc(NC(=O)CSc2c(C)[nH]c3ccccc23)no1 | . | 8 | 2 | -4 | 95* | -4
O=C(NCC(c1cccnc1)N1CCN(c2ccccc2)CC1)c1ccc2c(c1)OCO2 (centres undefined) | 5 | 4 | 1 | 1 | 99* | -2
CCn1cc(C(=O)NCc2ccco2)c(=O)c2cc(S(=O)(=O)N3CCc4ccccc4C3)ccc21 | 3 | -2 | 3 | 4 | 4 | 47
CS(=O)(=O)N1CCN=C1SCc1cccc(F)c1 | 4 | -5 | 0 | -8 | 81* | 1
CCCOC(=O)C(=O)NNc1ccccc1 | -3 | 0 | 3 | -1 | 100* | -14
COCCNC(=S)NCc1ccc2[nH]c3c(c2c1)CCCC3 | -1 | -11 | 4 | -4 | 94* | -4
COc1ccccc1N1C(=O)C(Cl)=C(Nc2ccccc2O)C1=O | . | 15 | . | 75* | . | -8
CC(=O)Nc1ccc(NC(=O)c2nc(S(=O)(=O)Cc3cccc(C)c3)ncc2Cl)cc1 | 5 | -151 | . | -4 | -8 | 27
C=CCn1c(C)cc(C2=NNC(=Nc3ccc(C)cc3)SC2)c1C | -7 | -9 | 29* | -8 | 9 | -20
Cc1cccc(-c2cnn(-c3ccccc3)c2N)c1 | -1 | -8 | 5 | 0 | 68 | -3
O=C(NNS(=O)(=O)c1ccc([N+](=O)[O-])cc1)C(=O)Nc1cccc(C(=O)O)c1 | 5 | 31* | . | 9 | -11 | -3
COc1ccc(OC)c(N=c2ssnc2Cl)c1 | 12 | 19 | 4 | 1 | . | -7
CC(=NNC(=O)c1cnccn1)c1ccncc1 | . | . | 3 | . | . | .
CCOC(=O)N1CCN(C(=O)CCCCn2c(=S)[nH]c3ccsc3c2=O)CC1 | 1 | 4 | 0 | 3 | 96* | -1
COc1cc(CC2COC(=O)C2(O)Cc2ccc(O)c(OC)c2)ccc1O (centres undefined) | 1 | . | 0 | 6 | 87* | -1
COc1ccc(C=NNC(=O)c2ccncc2)cc1CSc1nc2ccccc2s1 | . | . | 2 | . | . | .
COc1nccnc1NS(=O)(=O)c1ccc(NC(=S)NC(=O)c2cccc(F)c2)cc1 | 11 | 3 | 2 | -4 | 91* | -9
Cc1ccc(NC(NC(=O)c2cccnc2)C(Cl)(Cl)Cl)cc1 (centres undefined) | 4 | 4 | 3 | -2 | 99* | 1
CC(Cl)C(=O)NNc1cccc(Cl)n1 (centres undefined) | -6 | 12 | 2 | 5 | 97* | -7
O=C(Nc1cc(S(=O)(=O)N2CCCCC2)ccc1O)c1ccccc1NS(=O)(=O)c1ccc(F)c(F)c1 | 4 | -4 | -5 | 1 | 96* | 16
Cc1nn(-c2ccccc2)c(C)c1C=NNS(=O)(=O)c1ccc(Cl)cc1 | . | . | 4 | . | . | .
Cc1nn(-c2ccccc2)c2c1C(=NO)CC(C)(C)C2 | . | . | 1 | . | . | .
O=c1c2ccccc2cnn1Cc1n[nH]c(=S)n1-c1ccc(Cl)cc1Cl | 3 | 17 | 0 | . | 10 | .
SMILES | HDAC3 inhib | M18AAP inhibitor | UCH37 DUB inh | Rtt109 HAT inh | ALR H2O2 inh | FAS TE block
Cc1c(OCc2nn[nH]n2)ccc2c3c(c(=O)oc12)CCC(C)C3 (centres undefined) | -15 | 7 | -94 | -2 | 98* | 14
Cc1cccc(Cn2nnc3ccccc32)c1O | 3 | . | -1 | -5 | 90* | -11
COc1cccc(NC(=S)/C(=C(\[O-])c2ccc([N+](=O)[O-])cc2)[n+]2ccccc2)c1 | 13 | -5 | 7 | -2 | 99* | -4
CCOc1cc(C=NNC(=O)c2cccnc2)ccc1OCc1ccc(C(=O)OC)o1 | . | . | 6 | . | . | .
O=C(O)CCc1c(C(=O)O)[nH]c2ccccc12 | -1 | 1 | 1 | 0 | -6 | -4
Cc1cccc(NC(=O)c2cc([N+](=O)[O-])ccc2N2CCOCC2)c1C | . | . | . | . | . | 18
CS(=O)(=O)N(CC(=O)NN=Cc1cc2c(cc1Br)OCO2)c1ccccc1Br | . | . | 4 | . | . | .
CCCCSCCCNC(=O)c1ccc(CS(=O)(=O)c2ccc(OC)cc2)o1 | 5 | -3 | 5 | -4 | 4 | 6
